Reference: ChEMBL document CHEMBL1144286, “Parallel synthesis of pteridine derivatives as potent inhibitors for hepatitis C virus NS5B RNA-dependent RNA polymerase” (Bioorg Med Chem Lett, 2005)

The molecules below were run against RNA-directed RNA polymerase (Hepacivirus hominis, UniProt O39930) (assay: Inhibitory concentration against RNA dependent RNA polymerase Nonstructural protein 5B of hepatitis C virus).
Summary of the method: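 Run per an earlier published HCV NS5B RdRp procedure. Compounds were dissolved in DMSO and then transferred into assay buffer. Each was tested in duplicate, and IC50 was taken as the concentration giving 50% inhibition of polymerase activity.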

RNA-directed RNA polymerase, sequence (O39930 whole entry): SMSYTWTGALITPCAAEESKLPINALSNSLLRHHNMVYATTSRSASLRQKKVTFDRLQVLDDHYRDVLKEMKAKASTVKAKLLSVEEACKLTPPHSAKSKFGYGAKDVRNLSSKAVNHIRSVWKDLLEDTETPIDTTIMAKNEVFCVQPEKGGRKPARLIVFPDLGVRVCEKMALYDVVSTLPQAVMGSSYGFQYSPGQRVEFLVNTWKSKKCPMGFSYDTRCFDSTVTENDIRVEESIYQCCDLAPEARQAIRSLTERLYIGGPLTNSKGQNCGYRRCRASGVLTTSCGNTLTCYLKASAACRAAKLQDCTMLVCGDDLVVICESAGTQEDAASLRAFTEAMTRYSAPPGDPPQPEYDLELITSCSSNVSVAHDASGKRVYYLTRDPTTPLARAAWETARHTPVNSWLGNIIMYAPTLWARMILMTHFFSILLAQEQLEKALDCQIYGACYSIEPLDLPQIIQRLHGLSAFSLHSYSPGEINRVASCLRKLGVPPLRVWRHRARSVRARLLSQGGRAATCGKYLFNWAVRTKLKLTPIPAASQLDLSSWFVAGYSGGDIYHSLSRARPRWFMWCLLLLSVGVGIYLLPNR

Compared with CCCCCCNc1ncnc2nc(-c3ccccc3)c(-c3ccccc3)nc12, CCCCOCCCNc1ncnc2nc(-c3ccccc3)c(-c3ccccc3)nc12 is lower in IC50: > 100 µM for the first, 87 µM for the second. The second is the more potent here.

COc1cccc(-c2nc3ncnc(O)c3nc2-c2cccc(OC)c2)c1 and COc1ccc(-c2nc3ncnc(O)c3nc2-c2ccc(OC)cc2)cc1 cannot be ordered by IC50: > 100 µM for the first, > 100 µM for the second.

First: c1ccc(-c2nc3ncnc(NC4CCCCCC4)c3nc2-c2ccccc2)cc1
Second: c1ccc(-c2nc3ncnc(N4CCCCC4)c3nc2-c2ccccc2)cc1
The IC50 of the first is lower: 29 µM for the first, > 100 µM for the second.

Compared with Fc1ccc(-c2nc3ncnc(NCCc4ccccc4)c3nc2-c2ccc(F)cc2)cc1, Fc1ccc(CCNc2ncnc3nc(-c4ccc(F)cc4)c(-c4ccc(F)cc4)nc23)cc1 is 2-fold higher in IC50: 13 µM for the first, 26 µM for the second. The first is the more potent here.

First: CCCCCCNc1ncnc2nc(-c3ccc(F)cc3)c(-c3ccc(F)cc3)nc12
Second: CCCCOCCCNc1ncnc2nc(-c3ccc(F)cc3)c(-c3ccc(F)cc3)nc12
The IC50 of the first is higher: > 100 µM for the first, 73 µM for the second. The second is the more potent here.

Compared with CC1CCC(Nc2ncnc3nc(-c4ccc(F)cc4)c(-c4ccc(F)cc4)nc23)CC1 (configuration not stated), Fc1ccc(-c2nc3ncnc(NC4CCC4)c3nc2-c2ccc(F)cc2)cc1 is 1.6-fold higher in IC50: 1.3 µM for the first, 2.1 µM for the second. The first is the more potent here.

First: Oc1ncnc2nc(-c3ccc(F)cc3)c(-c3ccc(F)cc3)nc12
Second: CN(C)c1ncnc2nc(-c3ccc(F)cc3)c(-c3ccc(F)cc3)nc12
The IC50 of the first is 42-fold lower: 0.5 µM for the first, 21 µM for the second. The first is the more potent here.

O=c1[nH]cnc2nc(-c3ccccc3Cl)c(-c3ccccc3Cl)nc12 and O=c1[nH]cnc2nc3c4ccccc4c4ccccc4c3nc12 cannot be ordered by IC50: > 100 µM for the first, > 100 µM for the second.

Going from Oc1ncnc2nc(-c3ccco3)c(-c3ccco3)nc12 to Oc1ncnc2nc(-c3ccccc3)c(-c3ccccc3)nc12, the IC50 falls from 58 µM to 15 µM (3.9-fold).

First: Fc1ccc(-c2nc3ncnc(NC4CCCCCC4)c3nc2-c2ccc(F)cc2)cc1
Second: Fc1ccc(-c2nc3ncnc(N4CCCCC4)c3nc2-c2ccc(F)cc2)cc1
The IC50 of the first is 21-fold lower: 3.2 µM for the first, 68 µM for the second.

First: O=c1[nH]cnc2nc3c(nc12)C1CCCCC31 (configuration not stated)
Second: O=c1[nH]cnc2nc(-c3ccccc3)c(-c3ccc([N+](=O)[O-])cc3)nc12
The IC50 of the first is higher: > 100 µM for the first, 23 µM for the second.

Going from COC(=O)C1CCCN1c1ncnc2nc(-c3ccc(F)cc3)c(-c3ccc(F)cc3)nc12 (configuration not stated) to CCNc1ncnc2nc(-c3ccc(F)cc3)c(-c3ccc(F)cc3)nc12, the IC50 falls from 51 µM to 2.9 µM (18-fold). The second is the more potent here.

Going from CCCC(C)Nc1ncnc2nc(-c3ccccc3)c(-c3ccccc3)nc12 (configuration not stated) to CCNc1ncnc2nc(-c3ccccc3)c(-c3ccccc3)nc12, the IC50 rises from 6 µM to 16 µM (2.7-fold).

Going from O=c1[nH]cnc2nc(-c3ccc(Br)cc3)c(-c3ccc(Br)cc3)nc12 to Cc1ccc(-c2nc3ncnc(O)c3nc2-c2ccc(C)cc2)cc1, the IC50 rises from 30 µM to > 100 µM. The first is the more potent here.

First: O=[N+]([O-])c1ccc(-c2nc3ncnc(O)c3nc2-c2ccccc2)cc1
Second: Cc1ccc(CNc2ncnc3nc(-c4ccccc4)c(-c4ccccc4)nc23)cc1
The IC50 of the first is lower: 30 µM for the first, > 100 µM for the second. The first is the more potent here.

First: COc1ccccc1CCNc1ncnc2nc(-c3ccc(F)cc3)c(-c3ccc(F)cc3)nc12
Second: Cc1ccc(CNc2ncnc3nc(-c4ccc(F)cc4)c(-c4ccc(F)cc4)nc23)cc1
The IC50 of the first is 8.3-fold higher: 80 µM for the first, 9.6 µM for the second. The second is the more potent here.

Oc1ncnc2nc(-c3ccccn3)c(-c3ccccn3)nc12 and Fc1ccc(CCNc2ncnc3nc(-c4ccccc4)c(-c4ccccc4)nc23)cc1 cannot be ordered by IC50: > 100 µM for the first, > 100 µM for the second.

Going from CCCC(C)Nc1ncnc2nc(-c3ccc(F)cc3)c(-c3ccc(F)cc3)nc12 (configuration not stated) to CCCCC(CC)CNc1ncnc2nc(-c3ccc(F)cc3)c(-c3ccc(F)cc3)nc12 (configuration not stated), the IC50 rises from 1.5 µM to 10 µM (6.7-fold). The first is the more potent here.

With Fc1ccc(-c2nc3ncnc(NCc4ccco4)c3nc2-c2ccc(F)cc2)cc1 the IC50 was 2.9 µM.
